Consider five molecules from paper PMC7144688 (Cell chemical biology, 2020).

Experiment [1] relates to androgen receptor (AR). The experiment in a line: AR-mediated transcription assay in MDA-kb2 cells. The class given is cell-based, human. As to conditions: 0.2 nM DHT, 20 h. The essentials: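 MDA-kb2 cells carrying a stable androgen/glucocorticoid-responsive firefly luciferase reporter were seeded at 20,000 cells/well in Leibovitz's L-15 with 10% charcoal-stripped FBS (0% CO2) and grown to 80% confluence. Cells were co-treated with DHT and graded test compound for 20 h, lysed in Bright-Glo reagent for 4 min at room temperature, and luminescence was read.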

Experiment [2] concerns the target 6P chaperone complex (Hsp90, Hsp70, Hop, BAG1, Aha1 & Hsp40) refolding of FLuc (Homo sapiens, UniProt O95433+P08238+P0DMV8). The experiment is described as follows: In vitro refolding of heat-denatured firefly luciferase by 6P chaperone complex. The class given is biochemical. As to conditions: 15 μM.
Experiment [3] addresses Aha1-stimulated Hsp90 (ASH) ATPase activity (Homo sapiens, UniProt O95433+P08238). The experiment in a line: Aha1-stimulated Hsp90. Format: biochemical.
Experiment [4] has as its target human Hsp90β (human, UniProt P08238 1-724). The experiment in a line: other fluorescence titration.

6P chaperone complex (Hsp90, Hsp70, Hop, BAG1, Aha1 & Hsp40) refolding of FLuc, sequence (O95433 whole entry): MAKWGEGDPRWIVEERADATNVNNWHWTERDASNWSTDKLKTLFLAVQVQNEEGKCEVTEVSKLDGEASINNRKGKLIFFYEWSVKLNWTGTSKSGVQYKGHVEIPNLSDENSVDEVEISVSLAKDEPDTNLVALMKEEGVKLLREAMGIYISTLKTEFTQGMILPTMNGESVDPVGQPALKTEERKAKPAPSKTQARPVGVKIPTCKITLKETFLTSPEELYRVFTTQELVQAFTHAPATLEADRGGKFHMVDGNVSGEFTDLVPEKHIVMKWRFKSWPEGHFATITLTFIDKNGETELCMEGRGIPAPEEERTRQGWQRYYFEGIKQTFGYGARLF
6P chaperone complex (Hsp90, Hsp70, Hop, BAG1, Aha1 & Hsp40) refolding of FLuc, sequence (P08238 whole entry): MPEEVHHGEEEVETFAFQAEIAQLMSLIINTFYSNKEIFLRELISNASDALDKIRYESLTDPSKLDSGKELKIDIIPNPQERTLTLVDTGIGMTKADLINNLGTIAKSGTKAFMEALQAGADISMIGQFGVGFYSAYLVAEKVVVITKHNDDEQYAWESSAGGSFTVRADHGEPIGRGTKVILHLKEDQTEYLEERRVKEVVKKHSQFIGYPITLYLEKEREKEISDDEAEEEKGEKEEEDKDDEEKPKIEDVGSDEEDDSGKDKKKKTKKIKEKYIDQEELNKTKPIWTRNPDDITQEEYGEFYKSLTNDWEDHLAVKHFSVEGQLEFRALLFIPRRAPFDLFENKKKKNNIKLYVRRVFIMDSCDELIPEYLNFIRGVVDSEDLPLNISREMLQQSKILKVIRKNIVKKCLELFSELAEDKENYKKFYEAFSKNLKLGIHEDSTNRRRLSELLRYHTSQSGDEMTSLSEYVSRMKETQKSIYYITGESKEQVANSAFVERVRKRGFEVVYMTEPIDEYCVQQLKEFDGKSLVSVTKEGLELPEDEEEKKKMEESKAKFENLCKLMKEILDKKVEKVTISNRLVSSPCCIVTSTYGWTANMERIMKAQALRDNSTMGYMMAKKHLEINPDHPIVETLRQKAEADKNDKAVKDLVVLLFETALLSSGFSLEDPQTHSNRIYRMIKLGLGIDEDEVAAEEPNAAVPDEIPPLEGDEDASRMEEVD
6P chaperone complex (Hsp90, Hsp70, Hop, BAG1, Aha1 & Hsp40) refolding of FLuc, sequence (P0DMV8 whole entry): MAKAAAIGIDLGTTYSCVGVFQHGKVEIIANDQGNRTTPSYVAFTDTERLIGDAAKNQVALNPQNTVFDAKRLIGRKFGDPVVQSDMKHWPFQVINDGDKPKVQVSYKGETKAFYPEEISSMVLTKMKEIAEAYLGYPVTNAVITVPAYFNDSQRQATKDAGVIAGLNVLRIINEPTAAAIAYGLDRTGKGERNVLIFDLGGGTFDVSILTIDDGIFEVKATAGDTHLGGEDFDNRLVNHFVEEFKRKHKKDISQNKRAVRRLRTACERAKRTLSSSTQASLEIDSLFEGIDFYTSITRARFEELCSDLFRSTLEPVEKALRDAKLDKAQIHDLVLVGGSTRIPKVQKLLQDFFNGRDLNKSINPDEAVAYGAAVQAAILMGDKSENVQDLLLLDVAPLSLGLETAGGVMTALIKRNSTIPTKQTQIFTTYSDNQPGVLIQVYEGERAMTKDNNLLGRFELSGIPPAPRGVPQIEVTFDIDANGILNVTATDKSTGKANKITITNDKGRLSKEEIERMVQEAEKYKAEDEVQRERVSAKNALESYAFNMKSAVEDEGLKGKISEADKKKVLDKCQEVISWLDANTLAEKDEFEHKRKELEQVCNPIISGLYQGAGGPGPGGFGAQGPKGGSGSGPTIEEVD
human Hsp90β, sequence (P08238 whole entry): as the sequence (P08238 whole entry) above
Aha1-stimulated Hsp90 (ASH) ATPase activity, sequence (O95433 whole entry): as the sequence (O95433 whole entry) above
Aha1-stimulated Hsp90 (ASH) ATPase activity, sequence (P08238 whole entry): as the sequence (P08238 whole entry) above

As for `C=CCNC1=C2C[C@@H](C)C[C@H](OC)[C@H](O)[C@@H](C)/C=C(\C)[C@H](OC(N)=O)[C@@H](OC)/C=C\C=C(/C)C(=O)NC(=CC1=O)C2=O` [17-AAG], in experiment [1], the “IC50 of AR-dependent luciferase expression” value is listed as “better than that of the Hsp90i 17-AAG”.

On to `COC1=C2C[C@@H](C)C[C@H](OC)[C@H](O)[C@@H](C)/C=C(\C)[C@H](OC(N)=O)[C@@H](OC)/C=C\C=C(/C)C(=O)NC(=CC1=O)C2=O` [GA, geldanamycin], for which the “reduction in FLuc refolding” value in experiment [2] was found to be 25%. In experiment [3], the “activity in ASH assay (screen)” value is on record as “failed to completely inhibit the ASH activity”.

Consider `CCn1c(=O)/c(=C2\Sc3cc(Cl)ccc3N2C)s/c1=C\c1scc[n+]1Cc1ccccc1.[Cl-]` [JG98], for which the “effect on FLuc refolding” value in experiment [2] is reported as “completely block”.

Take `O=C(Nc1cccc(Cl)c1Cl)C1CCCCC1` [MJC13]: the “IC50 of AR-dependent luciferase expression” value in experiment [1] was “similar”.

B1: acrylodan-labeled CTD of Aha1 (domain or fragment, human, UniProt O95433 164-338, looked up)
chain: ILPTMNGESVDPVGQPALKTEERKAKPAPSKTQARPVGVKIPTCKITLKETFLTSPEELYRVFTTQELVQAFTHAPATLEADRGGKFHMVDGNVSGEFTDLVPEKHIVMKWRFKSWPEGHFATITLTFIDKNGETELCMEGRGIPAPEEERTRQGWQRYYFEGIKQTFGYGARLF
modifications: acrylodan on cysteine residues
With B1, the binding result in experiment [4] is “binds”.
